CHO-K1 Ca PAM – nonselective activator or artifact in parental CHO-K1 calcium assay | ATP EC20, Fluo-8 calcium fluorescence; 0% at ATP EC20, 100% at ATP max | activation, % at 3 µM | hit rate 0.02% among 360,000 | AID 602247;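 active = activation above the run cutoff, the mean activation of all test compounds plus 3 SD, cut at about 40% in these data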;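 also: peak over basal fluorescence ratio in a 140 s read after ATP addition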
M5 ag – agonists of human muscarinic M5 receptor (CHRM5); CHO-K1 hM5 cells, Fluo-8 calcium fluorescence; 0% DMSO wells, 100% maximal acetylcholine response; AID 624037; activation, % at 3 µM; hit rate 0.19% among 360,000;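 active = activation above the run's mean over test compounds plus 3 SD, cut at about 23% in these data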;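 also: signal is peak over basal fluorescence ratio across the kinetic read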
Target sequence (P08912 whole entry, looked up): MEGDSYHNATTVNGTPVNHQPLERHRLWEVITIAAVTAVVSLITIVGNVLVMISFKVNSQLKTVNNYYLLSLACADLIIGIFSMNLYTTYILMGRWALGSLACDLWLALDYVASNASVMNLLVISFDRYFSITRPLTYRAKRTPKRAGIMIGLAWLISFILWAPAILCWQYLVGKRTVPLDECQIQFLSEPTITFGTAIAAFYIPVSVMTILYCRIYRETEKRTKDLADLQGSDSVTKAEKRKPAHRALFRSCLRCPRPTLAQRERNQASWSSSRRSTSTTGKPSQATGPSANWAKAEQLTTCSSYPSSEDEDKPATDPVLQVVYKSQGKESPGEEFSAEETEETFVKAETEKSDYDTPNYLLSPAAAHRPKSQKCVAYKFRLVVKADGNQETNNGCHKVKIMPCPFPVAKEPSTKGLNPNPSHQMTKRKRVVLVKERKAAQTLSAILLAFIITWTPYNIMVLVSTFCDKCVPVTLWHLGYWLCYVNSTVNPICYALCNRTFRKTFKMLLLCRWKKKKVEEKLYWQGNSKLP
CHRM5 PAM – positive allosteric modulators of human muscarinic M5 receptor. hit rate 0.3% among 360,000. P08912. CHO-K1 hM5, Fluo-8 calcium, ACh EC20 PAM; 0% = ACh EC20, 100% = ACh EC100. activation, % at 3 µM;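 active = activation above the run cutoff, the mean activation of all test compounds plus 3 SD, cut at about 18% in these data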
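system = human M5 receptor in CHO-K1 cells | compound = one concentration, 3 µM final (nominal) | schedule = Post-acetylcholine fluorescence recording 140 s | signal = Fluo-8 calcium dye fluorescence, kinetic read | benchmarks = low control EC20 acetylcholine (0%), high control EC100 acetylcholine (100%) | repeats = singlicate, one well per test compound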
CHO-K1 Ca antag – M1 antagonist counterscreen hit in parental CHO-K1 cells. ATP-induced calcium, Fluo-8 fluorescence. inhibition, % at 3 µM. hit rate 0.6% among 360,000. AID 602250;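 active = inhibition above a per-plate cutoff, the plate's mean sample inhibition plus 3 SD, cut at about 24% in these data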;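 also: 0% = DMSO plus EC80 ATP and 100% = DMSO alone without ATP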
CHO-K1 Ca ag – nonselective activator or artifact in parental CHO-K1 cells. hit rate 0.48% among 360,000. activation, % at 3 µM. Fluo-8 calcium fluorescence; scaled to maximal ATP response, vehicle zero; in the data active = activation above about 15%;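 also: untransfected CHO-K1 host cells lacking M1 receptor as counterscreen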
M5 antag – blocks acetylcholine activation of human M5 receptor; CHO-hM5 cells, Fluo-8 calcium fluorescence, ACh EC80; inhibition, % at 3 µM; hit rate 0.59% among 360,000; AID 624040;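 active = inhibition above a per-plate cutoff, the mean of that plate's test compounds plus 3 SD, cut at about 27% in these data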;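 also: 0% = acetylcholine EC80 with DMSO and 100% = DMSO without agonist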
Numbers without * were called inactive; · = no result shown; ! = not confirmed by another sample. The list is not random: actives were taken first. Their share in the collection is about 1.7%.

SMILES | CHO-K1 Ca PAM | M5 ag | CHRM5 PAM | CHO-K1 Ca antag | CHO-K1 Ca ag | M5 antag
Cc1ccc(N2C(=O)C3N=NN(CC(=O)N4N=C(c5ccccc5)CC4c4ccccc4)C3C2=O)cc1 (stereo unspecified) | -20 | -2 | 1 | 24* | -1 | 4
O=C(Nc1ccc(F)cc1)C(=O)C1C(=O)Nc2ccccc21 (stereo unspecified) | 12 | 1 | 3 | -16 | 1 | -7
COCC1CCCCN1C(=O)c1cc(COc2ccc3ncccc3c2)on1 (stereo unspecified) | -24 | 7 | -14 | 33* | 20* | 39*
COc1ccc(C(=O)c2sc3nc(-c4ccccc4)ccc3c2N)cc1 | 8 | 15 | -17 | 4 | 9 | 34*
O=C(Nc1ccc(Br)cc1)c1cccc(S(=O)(=O)Nc2cnc3ccccc3c2)c1 | -7 | 3 | -12 | 16 | 6 | 18
Cc1csc2ncnc(N3CCN(C(=S)Nc4ccc(C(F)(F)F)cc4)CC3)c12 | -3 | -1 | -28 | 20 | 11 | 16
CN(C)c1ccc(C=C2SC(=S)N(Cc3ccco3)C2=O)cc1 | -6 | 13 | -8 | 12 | 12 | 19
CC1(C(=O)NS(=O)(=O)c2ccccc2Cl)CCN1C(=O)C1(c2ccc(Cl)cc2)CCC1 (stereo unspecified) | -15 | 0 | -6 | 48* | -1 | 2
COc1ccc2nc(N(CCN(C)C)C(=O)/C=C/c3cccs3)sc2c1 | 7 | -3 | -3 | -10 | 3 | 6
COc1ccc(CCNC(=O)c2cc(S(=O)(=O)N(C)C)ccc2N2CCCC2)cc1 | -10 | 1 | 3 | -2 | 1 | 4
CCCCCCCc1nc2sc3c(c2c(=O)n1N)CC(C)(C)OC3 | 17 | -2 | -1 | -9 | 1 | 15
CCOC(=O)c1ccc(NC(=O)CSc2nc3cccnc3n2C)cc1 | -8 | 4 | -3 | 34* | 1 | 9
COC(=O)COc1ccc(S(=O)(=O)Nc2ccc3c(c2)OCO3)cc1 | 6 | 12 | -3 | -19 | 6 | 1
O=C(Nc1ccccc1)N1CCC(C(=O)N2CCN(c3ccccc3F)CC2)CC1 | -13 | 0 | 2 | -13 | 0 | -1
COc1ccccc1CNC(=O)C1=CCN(S(=O)(=O)c2ccc(C)cc2)CC1 | -10 | 1 | 19* | 11 | 0 | -1
CN(C)Cc1cc(C(F)(F)F)ccc1C(O)(c1ccccc1)c1ccccc1 | -23 | -10 | -38 | 8 | 0 | 75*
CC1(C)OC(=O)C(C(c2ccccc2)C(C#N)C(N)=O)=C(O)O1 (stereo unspecified) | -7 | 0 | 5 | 16 | 0 | -1
O=C(NCCc1cccc(F)c1)C1CCN(S(=O)(=O)c2ccc(F)cc2)CC1 | 10 | 0 | -2 | -4 | 3 | 1
O=C(/C=C/c1ccccc1[N+](=O)[O-])NC1CCCC1 | 6 | -1 | 1 | -6 | 1 | -8
CCC(C)NC(=O)C1CCN(S(=O)(=O)c2cc([N+](=O)[O-])ccc2Cl)CC1 (stereo unspecified) | 21 | 0 | -7 | -11 | 1 | 10
Cc1ccc(CSc2n[nH]c(N)n2)cc1 | 22 | 1 | 6 | -19 | 1 | 3
Cc1cccc(C2(c3cccc(C)c3)CC2C(=O)Nc2ccc([N+](=O)[O-])cc2O)c1 (stereo unspecified) | -11 | 2 | -21 | 26* | 6 | 33*
O=C(C[n+]1cc(-c2ccc(Cl)cc2)n2c1CCC2)Nc1nc(-c2ccc(F)cc2)cs1 | 12 | -5 | 0 | 4 | 18* | 4
CCCC(=O)Nc1ccccc1N1CCN(C(=O)C(C)C)CC1 | -5 | 5 | 10 | 3 | 0 | -6
O=C(O)CC(CNC(=O)C1CCCN1C(=O)OCc1ccccc1)c1ccccc1 (stereo unspecified) | -6 | -4 | -2 | -10 | 1 | 2
SMILES | CHO-K1 Ca PAM | M5 ag | CHRM5 PAM | CHO-K1 Ca antag | CHO-K1 Ca ag | M5 antag
Cc1cc(C=O)c(C)n1-c1ccc(N2CCCCC2)c([N+](=O)[O-])c1 | 5 | -3 | -12 | 2 | 3 | 11
CNc1ccccc1NC(=O)CCn1c(=S)oc2ccccc21 | -4 | -3 | 6 | -6 | 0 | 5
COCCCNc1ccn2nc(-c3ccc(Cl)cc3)cc2n1 | -4 | 0 | -6 | 24* | 2 | 6
CC12CCC(=O)N1C(C(=O)NCCc1ccc(F)cc1)CS2 (stereo unspecified) | 6 | -2 | 0 | -2 | 1 | 1
CN1CCCN=C1COC(=O)C(O)(c1ccccc1)C1CCCCC1 (stereo unspecified) | -10 | -2 | -18 | 2 | 0 | 99*
OC(c1cc(-c2cccc(Cl)c2)nc2ccccc12)C1CCCCN1 (stereo unspecified) | 12 | 3 | -1 | 15 | 27* | 8
Fc1ccc(CCNC(=S)Nc2ccc(F)c(Cl)c2)cc1 | -2 | -1 | -16 | 25* | 15 | 15
O=C(CCN1CCOCC1)N1c2ccccc2Sc2ccc(Cl)cc21 | 10 | -7 | -17 | -10 | 2 | 95*
C=C(C)C(=O)OCC(O)COc1ccc(C(C)(C)c2ccc(OCC(O)COC(=O)C(=C)C)cc2)cc1 (stereo unspecified) | -3 | 12 | -17 | 19 | 8 | 27*
Cc1ccc(S(=O)(=O)CCC(=O)OCc2ccc(Cl)cc2)cc1 | 13 | -5 | 2 | 19 | 0 | -4
CCCN1C=CC(=CC=C(C#N)C#N)C=C1 | -22 | 31* | -15 | 24* | 15 | 23
FC(F)(F)c1cccc(NC(=S)NCc2ccccc2)c1 | 9 | 2 | -21 | 15 | 8 | 25
COc1cccc2sc(Nc3nc(-c4ccccn4)cs3)nc12 | -7 | -5 | -36 | 23 | 4 | 30*
CCOC(=O)c1ccc2c(c1)nc(C1CCN(S(=O)(=O)c3cccs3)CC1)n2CC | 3 | 5 | -22 | -6 | 15* | 14
CC(C)c1ccc(CN2CCC2(C)C(=O)Nc2ccc3c(c2)OCO3)cc1 (stereo unspecified) | 26 | -2 | -2 | -8 | 17* | -3
CN1/C(=C\C=C2/SC(=S)NC2=O)C(C)(C)c2ccccc21 | -19 | 51* | -28 | 59* | 72* | 58*
Cc1ccc(/C=C/C(=O)Nc2ccc(S(=O)(=O)Nc3ncccn3)cc2)cc1 | -11 | 6 | 26* | -3 | 0 | -14
CCCCCC[n+]1ccccc1/C=C/c1ccc(N(C)C)cc1 | -7 | 42* | -21 | 51* | 36* | 64*
